Source: ChEMBL document CHEMBL6127135, “Generation of BT-Amide, a Bone-Targeted Pyk2 Inhibitor, Effective via Oral Administration, for the Prevention of Glucocorticoid-Induced Bone Loss” (J Med Chem, 2024)
Blank lines part the entries; values can stand above or below the molecule they belong to. Activity calls are given as the source filed them. The rule behind the calls is not given here.

What was measured:
[1] = Toxicity in Glucocorticoid-induced C57BL/6 mouse bone loss model assessed as adverse effect by measuring mouse with skin lesions at 10 mg/kg/day, po treatment initiated 3 days prior to glucocorticoid challenge measured after 2 weeks; assay type: organism-based; conditions: in vivo, 408 h, time 17 day
In short: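 Female C57BL/6 mice, 4 months old; oral gavage 10 mg/kg 5 times per week from 3 days before placebo or prednisolone (2.1 mg/kg/d) pellet implantation. Mice scored for development of skin lesions during the study.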

Mus musculus = assay: In vivo inhibition of Glucocorticoid-induced bone loss in C57BL/6 mouse assessed as prevention of bone loss by measuring increase in bone mineral density at 10 mg/kg/day, po treatment initiated 3 days prior to glucocorticoid challenge measured after 2 weeks; assay type: functional, organism-based; conditions: time 17.0 day
In short: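 Female C57BL/6 mice, 4 months old, randomized; oral gavage 10 mg/kg 5 times per week, starting 3 days before subcutaneous slow-release pellet (placebo or prednisolone 2.1 mg/kg/d). Total-body BMD (head and tail excluded) by DEXA after 2 weeks; analysis blinded. Two-way ANOVA with Tukey post hoc, N = 9–10.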

[2] = molecular target: Protein-tyrosine kinase 2-beta (Homo sapiens, UniProt Q14289); assay: Inhibition of Pyk2 kinase (unknown origin) by bioluminescent ADP-Glo kinase assay
Chain of Protein-tyrosine kinase 2-beta (Q14289 whole entry): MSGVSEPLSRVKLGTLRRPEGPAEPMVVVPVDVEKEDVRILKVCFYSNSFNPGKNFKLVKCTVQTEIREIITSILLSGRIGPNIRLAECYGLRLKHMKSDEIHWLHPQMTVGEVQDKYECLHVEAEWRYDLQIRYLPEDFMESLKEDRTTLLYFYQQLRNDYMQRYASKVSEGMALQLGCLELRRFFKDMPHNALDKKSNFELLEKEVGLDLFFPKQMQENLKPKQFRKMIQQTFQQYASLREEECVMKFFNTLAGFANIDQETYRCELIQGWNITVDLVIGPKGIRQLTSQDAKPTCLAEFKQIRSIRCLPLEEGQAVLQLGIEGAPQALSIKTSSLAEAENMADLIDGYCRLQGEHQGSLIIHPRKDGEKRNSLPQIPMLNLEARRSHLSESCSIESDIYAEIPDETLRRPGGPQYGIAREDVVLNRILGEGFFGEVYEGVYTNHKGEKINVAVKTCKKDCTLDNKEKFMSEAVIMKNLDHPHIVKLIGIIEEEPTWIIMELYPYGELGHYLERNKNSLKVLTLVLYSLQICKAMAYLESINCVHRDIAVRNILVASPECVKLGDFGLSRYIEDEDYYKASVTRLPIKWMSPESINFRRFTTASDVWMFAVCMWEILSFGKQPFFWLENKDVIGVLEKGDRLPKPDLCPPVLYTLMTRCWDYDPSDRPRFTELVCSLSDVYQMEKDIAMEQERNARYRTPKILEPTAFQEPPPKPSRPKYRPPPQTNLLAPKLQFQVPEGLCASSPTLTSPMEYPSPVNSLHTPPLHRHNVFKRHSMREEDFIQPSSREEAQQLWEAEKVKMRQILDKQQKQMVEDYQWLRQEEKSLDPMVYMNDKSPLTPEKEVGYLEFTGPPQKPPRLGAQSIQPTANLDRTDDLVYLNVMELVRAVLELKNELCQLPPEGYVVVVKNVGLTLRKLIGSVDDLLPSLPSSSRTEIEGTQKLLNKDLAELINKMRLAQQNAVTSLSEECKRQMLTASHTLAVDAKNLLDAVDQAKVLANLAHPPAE
In short: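 ADP-Glo luminescent read-out of ADP formation, run per kit instructions; inhibitors tested as 8-point half-log dilution series, 1 uM down to 0.316 nM. IC50 obtained by fitting dose–response curves with an [inhibitor] vs normalized response model; each compound tested at least 3 times.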

[3] = Toxicity in Glucocorticoid-induced C57BL/6 mouse bone loss model assessed as circulating organ toxicity in serum by measuring calcium at 10 mg/kg/day, po treatment initiated 3 days prior to glucocorticoid challenge measured after 2 weeks; assay type: organism-based; conditions: in vivo, 408 h, time 17 day
In short: (§1)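 Same mouse regimen: 4-month-old female C57BL/6, gavage 10 mg/kg 5×/week, prednisolone 2.1 mg/kg/d or placebo pellets. At study end, blood collected after isoflurane sedation and euthanasia. 14-parameter Comprehensive Diagnostic Profile analyser panel on plasma. Untreated and vehicle mice served as controls. N = 9–10, mean ± SD.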

[4] = Toxicity in Glucocorticoid-induced C57BL/6 mouse bone loss model assessed as circulating organ toxicity in serum by measuring phosphorus at 10 mg/kg/day, po treatment initiated 3 days prior to glucocorticoid challenge measured after 2 weeks; assay type: organism-based; conditions: in vivo, 408 h, time 17 day; in short: as §1
[5] = Toxicity in Glucocorticoid-induced C57BL/6 mouse bone loss model assessed as circulating organ toxicity in serum by measuring creatinine at 10 mg/kg/day, po treatment initiated 3 days prior to glucocorticoid challenge measured after 2 weeks; assay type: organism-based; conditions: in vivo, 408 h, time 17 day; in short: as §1
[6] = Toxicity in Glucocorticoid-induced C57BL/6 mouse bone loss model assessed as circulating organ toxicity in serum by measuring Total protein at 10 mg/kg/day, po treatment initiated 3 days prior to glucocorticoid challenge measured after 2 weeks; assay type: organism-based; conditions: in vivo, 408 h, time 17 day; in short: as §1
[7] = Toxicity in Glucocorticoid-induced C57BL/6 mouse bone loss model assessed as circulating organ toxicity in serum by measuring Albumin at 10 mg/kg/day, po treatment initiated 3 days prior to glucocorticoid challenge measured after 2 weeks; assay type: organism-based; conditions: in vivo, 408 h, time 17 day; in short: as §1
[8] = Toxicity in Glucocorticoid-induced C57BL/6 mouse bone loss model assessed as circulating organ toxicity in serum by measuring sodium at 10 mg/kg/day, po treatment initiated 3 days prior to glucocorticoid challenge measured after 2 weeks; assay type: organism-based; conditions: in vivo, 408 h, time 17 day; in short: as §1
[9] = Toxicity in Glucocorticoid-induced C57BL/6 mouse bone loss model assessed as circulating organ toxicity in serum by measuring […] at 10 mg/kg/day, po treatment initiated 3 days prior to glucocorticoid challenge measured after 2 weeks; assay type: organism-based; conditions: in vivo, 408 h, time 17 day; in short: as §1
[10] = Toxicity in Glucocorticoid-induced C57BL/6 mouse bone loss model assessed as circulating organ toxicity in serum by measuring glucose at 10 mg/kg/day, po treatment initiated 3 days prior to glucocorticoid challenge measured after 2 weeks; assay type: organism-based; conditions: in vivo, 408 h, time 17 day; in short: as §1
[11] = Toxicity in Glucocorticoid-induced C57BL/6 mouse bone loss model assessed as adverse effect at 10 mg/kg/day, po treatment initiated 3 days prior to glucocorticoid challenge measured after 2 weeks; assay type: organism-based; conditions: in vivo, 408 h, time 17 day
[12] = Toxicity in Glucocorticoid-induced C57BL/6 mouse bone loss model assessed as circulating organ toxicity in serum by measuring alkaline phosphatase at 10 mg/kg/day, po treatment initiated 3 days prior to glucocorticoid challenge measured after 2 weeks; assay type: organism-based; conditions: in vivo, 408 h, time 17 day; in short: as §1
[13] = Toxicity in Glucocorticoid-induced C57BL/6 mouse bone loss model assessed as circulating organ toxicity in serum by measuring total bilirubin at 10 mg/kg/day, po treatment initiated 3 days prior to glucocorticoid challenge measured after 2 weeks; assay type: organism-based; conditions: in vivo, 408 h, time 17 day; in short: as §1
[14] = Toxicity in Glucocorticoid-induced C57BL/6 mouse bone loss model assessed as circulating organ toxicity in serum by measuring blood urea nitrogen at 10 mg/kg/day, po treatment initiated 3 days prior to glucocorticoid challenge measured after 2 weeks; assay type: organism-based; conditions: in vivo, 408 h, time 17 day; in short: as §1
[15] = Toxicity in Glucocorticoid-induced C57BL/6 mouse bone loss model assessed as circulating organ toxicity in serum by measuring amylase at 10 mg/kg/day, po treatment initiated 3 days prior to glucocorticoid challenge measured after 2 weeks; assay type: organism-based; conditions: in vivo, 408 h, time 17 day; in short: as §1
[16] = Toxicity in Glucocorticoid-induced C57BL/6 mouse bone loss model assessed as circulating organ toxicity in serum by measuring potassium at 10 mg/kg/day, po treatment initiated 3 days prior to glucocorticoid challenge measured after 2 weeks; assay type: organism-based; conditions: in vivo, 408 h, time 17 day; in short: as §1

Compound: CNC(=O)c1ccccc1Nc1nc(Nc2ccc(OC(=O)CCCCC(=O)NCCCC(O)(P(=O)(O)O)P(=O)(O)O)cc2OC)ncc1Cl
Activity [1]: Non-Toxic
Activity (Mus musculus): inactive

IC50 [2]: 16.9 nM
Compound: CNC(=O)c1ccccc1Nc1nc(Nc2ccc(N3CCOCC3)cc2OC)ncc1Cl
Activity [1]: 15%
Activity (Mus musculus): Active

Compound: CNC(=O)c1ccccc1Nc1nc(Nc2ccc(NC(=O)CCCCC(=O)NCCCC(O)(P(=O)(O)O)P(=O)(O)O)cc2OC)ncc1Cl
Activity [3]: Non-Toxic
Activity [4]: Non-Toxic
Activity [5]: Non-Toxic
Activity (Mus musculus): Active
Activity [6]: Non-Toxic
Activity [7]: Non-Toxic
Activity [8]: Non-Toxic
Activity [9]: Non-Toxic
IC50 [2]: 44.7 nM
Activity [10]: Non-Toxic
Activity [11]: Non-Toxic
Activity [12]: Non-Toxic
Activity [13]: Non-Toxic
Activity [14]: Non-Toxic
Activity [15]: Non-Toxic
Activity [16]: Non-Toxic

IC50 [2]: 101 nM
Compound: CNC(=O)c1ccccc1Nc1nc(Nc2ccc(N3CCC(O)CC3)cc2OC)ncc1Cl

IC50 [2]: 43.5 nM
Compound: CNC(=O)c1ccccc1Nc1nc(Nc2ccc(N)cc2OC)ncc1Cl
